Key:
Enterococcus faecium = assay: Inhibition of the growth of Streptococcus faecium; type: functional, organism-based
Method in brief: (§1)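 Bacterial growth inhibition with folate at 1 ng/mL in the medium. Reported as IC50.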

Lacticaseibacillus casei = assay: Inhibition of the growth of Lactobacillus casei; type: functional, organism-based; method in brief: as §1
[1] = molecular target: T1, Trifunctional purine biosynthetic protein adenosine-3 (Mus musculus, UniProt Q64737); assay: Inhibition of the GAR formyl transferase in L1210
T1 sequence (Q64737 whole entry): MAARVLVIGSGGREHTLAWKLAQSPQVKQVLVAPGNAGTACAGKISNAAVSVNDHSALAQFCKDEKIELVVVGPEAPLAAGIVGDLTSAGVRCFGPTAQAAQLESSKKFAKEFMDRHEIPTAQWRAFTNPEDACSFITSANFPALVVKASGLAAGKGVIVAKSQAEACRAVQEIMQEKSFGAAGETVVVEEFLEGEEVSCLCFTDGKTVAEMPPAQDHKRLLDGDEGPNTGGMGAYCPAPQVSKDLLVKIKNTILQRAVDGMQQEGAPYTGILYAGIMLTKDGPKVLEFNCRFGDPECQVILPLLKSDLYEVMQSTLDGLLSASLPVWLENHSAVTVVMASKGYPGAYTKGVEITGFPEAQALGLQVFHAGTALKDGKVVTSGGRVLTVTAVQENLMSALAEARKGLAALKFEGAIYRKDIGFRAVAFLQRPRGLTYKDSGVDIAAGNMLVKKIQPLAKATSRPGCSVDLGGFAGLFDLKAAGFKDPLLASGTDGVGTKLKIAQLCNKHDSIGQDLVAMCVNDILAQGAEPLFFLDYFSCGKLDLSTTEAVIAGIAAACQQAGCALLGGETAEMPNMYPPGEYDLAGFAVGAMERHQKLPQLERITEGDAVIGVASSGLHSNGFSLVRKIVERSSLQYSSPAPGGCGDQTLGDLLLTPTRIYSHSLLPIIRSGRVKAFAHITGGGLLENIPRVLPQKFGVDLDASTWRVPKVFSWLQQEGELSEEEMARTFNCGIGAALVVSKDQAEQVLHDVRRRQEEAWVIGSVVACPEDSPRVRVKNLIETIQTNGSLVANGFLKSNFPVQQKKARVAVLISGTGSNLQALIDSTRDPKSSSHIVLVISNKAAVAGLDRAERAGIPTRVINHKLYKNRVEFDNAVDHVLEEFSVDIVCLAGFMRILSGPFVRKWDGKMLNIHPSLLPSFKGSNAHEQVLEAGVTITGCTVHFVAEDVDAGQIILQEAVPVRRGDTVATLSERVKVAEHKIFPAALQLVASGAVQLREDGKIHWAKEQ
Method in brief: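 GAR formyltransferase activity in L1210 cell extract, run at 30 °C in 50 mM Tris-HCl, pH 7.5. Substrates were (6R)-10-formyltetrahydrofolate at 60 μM and glycylamide ribonucleotide at 0.24 mM. The result is reported as IC50.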

[2] = molecular target: T1, Trifunctional purine biosynthetic protein adenosine-3; assay: Inhibition of the GAR transformylase in L1210
MCF7 = assay: Inhibition of the growth of MCF-7 human breast adenocarcinoma cells; type: functional, cell-based
Method in brief: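 MCF-7 cells grown as monolayers in RPMI 1640 with 10% dialyzed heat-inactivated fetal calf serum. 10 nM calcium leucovorin replaced folic acid as the folate source. Cells were seeded at 7.5 × 10⁴ cells/mL. The result is reported as IC50.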

MOLT-4 = assay: Inhibition of the growth of MOLT-4 human leukemia cells; type: functional, cell-based
Method in brief: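 MOLT-4 cells grown in suspension in RPMI 1640 with 10% dialyzed fetal calf serum. 10 nM calcium leucovorin replaced folic acid as the folate source. The result is reported as IC50.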

[3] = molecular target: T2, Trifunctional purine biosynthetic protein adenosine-3 (Homo sapiens, UniProt P22102); assay: Inhibition of the GAR transformylase in MOLT-4 human leukemia cells
T2 sequence (P22102 whole entry): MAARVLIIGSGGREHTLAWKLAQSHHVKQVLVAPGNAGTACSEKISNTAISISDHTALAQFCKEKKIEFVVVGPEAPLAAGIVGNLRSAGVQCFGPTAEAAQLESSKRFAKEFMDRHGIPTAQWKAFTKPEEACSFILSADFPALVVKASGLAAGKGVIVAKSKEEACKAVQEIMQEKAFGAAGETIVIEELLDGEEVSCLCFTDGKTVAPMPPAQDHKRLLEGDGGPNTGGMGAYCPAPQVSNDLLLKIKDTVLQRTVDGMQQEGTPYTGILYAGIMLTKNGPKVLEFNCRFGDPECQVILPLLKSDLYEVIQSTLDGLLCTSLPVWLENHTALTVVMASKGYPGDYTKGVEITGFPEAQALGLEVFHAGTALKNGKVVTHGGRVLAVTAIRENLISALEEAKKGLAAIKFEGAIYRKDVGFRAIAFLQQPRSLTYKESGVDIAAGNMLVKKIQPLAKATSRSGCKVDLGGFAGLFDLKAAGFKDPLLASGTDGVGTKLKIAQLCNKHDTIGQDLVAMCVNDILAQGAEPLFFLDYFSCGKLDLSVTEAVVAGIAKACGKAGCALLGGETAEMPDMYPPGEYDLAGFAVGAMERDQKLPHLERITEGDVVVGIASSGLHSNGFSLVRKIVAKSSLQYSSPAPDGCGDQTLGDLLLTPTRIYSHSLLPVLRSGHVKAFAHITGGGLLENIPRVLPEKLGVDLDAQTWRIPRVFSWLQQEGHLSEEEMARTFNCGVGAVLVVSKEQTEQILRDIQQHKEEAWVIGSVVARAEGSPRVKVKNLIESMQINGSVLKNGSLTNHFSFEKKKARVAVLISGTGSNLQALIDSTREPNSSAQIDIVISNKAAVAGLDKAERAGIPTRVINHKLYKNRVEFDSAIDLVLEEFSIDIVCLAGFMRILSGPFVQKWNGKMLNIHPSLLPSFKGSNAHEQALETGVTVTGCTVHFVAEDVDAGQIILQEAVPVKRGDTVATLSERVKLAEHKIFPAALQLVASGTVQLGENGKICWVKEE

| IC50 [1] | SMILES | IC50 (Enterococcus faecium) | IC50 (Lacticaseibacillus casei) | IC50 [2] | IC50 (MCF7) | IC50 (MOLT-4) | IC50 [3] |
| --- | --- | --- | --- | --- | --- | --- | --- |
| – | CC(Cc1ccc(C(=O)NC(CCC(=O)O)C(=O)O)cc1)CC1CNc2nc(N)nc(O)c2N1 (stereo not drawn) | 128 nM | 3800 nM | – | – | – | – |
| – | CN(Cc1cnc2nc(N)nc(N)c2n1)c1ccc(C(=O)N[C@@H](CCC(=O)O)C(=O)O)cc1 [METHOTREXATE] | 0.9 nM | 0.02 nM | – | – | – | – |
| – | CC(Cc1ccc(C(=O)NC(CCC(=O)O)C(=O)O)cc1)Cc1cnc2nc(N)nc(O)c2n1 (stereo not drawn) | 250 nM | 4000 nM | – | – | – | – |
| – | CC(CC1=Nc2c(O)nc(N)nc2NC1)Cc1ccc(C(=O)NC(CCC(=O)O)C(=O)O)cc1 (stereo not drawn) | 40 nM | 1700 nM | – | – | – | – |
| > 2500 nM | Nc1nc(O)c2nc(CCCc3ccc(C(=O)NC(CCC(=O)O)C(=O)O)cc3)cnc2n1 (stereo not drawn) | 120 nM | 2200 nM | – | – | – | – |
| – | Nc1nc(O)c2c(n1)NC[C@H](CCNc1ccc(C(=O)NC(CCC(=O)O)C(=O)O)cc1)N2 (stereo partly drawn) [TETRAHYDROHOMOFOLATE] | – | – | > 0.02 nM | – | – | – |
| – | Nc1nc2c(c(=O)[nH]1)NC(CCCc1ccc(C(=O)NC(CCC(=O)O)C(=O)O)cc1)CN2 (stereo not drawn) | 30 nM | 540 nM | 0.018 nM | 4.5 µM | 3.4 µM | 0.014 nM |

From ChEMBL document CHEMBL1124491, “Folate analogues. 31. Synthesis of the reduced derivatives of 11-deazahomofolic acid, 10-methyl-11-deazahomofolic acid, and their evaluation as inhibitors of glycinamide ribonucleotide formyltransferase” (J Med Chem, 1989)
